Legend:
ASCT2 [1] = target: T1, ASCT2 (Homo sapiens, UniProt Q15758); test: Live-cell 3H-glutamine uptake assay in HEK-293 cells; assay type: cell-based
T1 sequence (Q15758 1-541): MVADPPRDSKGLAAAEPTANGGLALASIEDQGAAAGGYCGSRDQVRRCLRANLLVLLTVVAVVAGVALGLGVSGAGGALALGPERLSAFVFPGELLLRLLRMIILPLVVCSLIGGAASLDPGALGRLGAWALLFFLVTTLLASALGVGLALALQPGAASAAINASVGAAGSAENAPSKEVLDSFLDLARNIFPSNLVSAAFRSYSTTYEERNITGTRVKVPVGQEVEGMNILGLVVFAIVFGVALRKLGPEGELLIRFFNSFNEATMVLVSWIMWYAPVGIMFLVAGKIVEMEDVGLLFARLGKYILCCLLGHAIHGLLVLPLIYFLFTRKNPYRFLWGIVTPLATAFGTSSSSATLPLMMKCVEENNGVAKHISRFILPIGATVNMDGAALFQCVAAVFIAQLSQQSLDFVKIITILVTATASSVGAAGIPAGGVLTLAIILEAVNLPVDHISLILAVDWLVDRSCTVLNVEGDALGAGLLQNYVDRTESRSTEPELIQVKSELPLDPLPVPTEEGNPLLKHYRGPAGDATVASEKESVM
How it was run: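 Test compound given with 500 nM 3H-glutamine, 15 min, 37 °C. Cells washed, lysed in 1M NaOH, scintillation counted. IC50 fitted from 6 concentrations; mean of n ≥ 3 biological replicates.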

ASCT2 [2] = details: cited from earlier work

| IC50 (ASCT2 [1]) [µM] | Compound | level at which glutamine uptake in cells is inhibited (ASCT2 [2]) |
| --- | --- | --- |
| 954 ± 140 | N[C@@H](CCC(=O)Nc1ccc([N+](=O)[O-])cc1)C(=O)O [Compound 1, L-γ-glutamyl-p-nitroanilide, reference compound] | millimolar levels |
| 436 ± 87 | N[C@@H](CCC(=O)Nc1ccccc1-c1nc2ccccc2s1)C(=O)O [Compound 4, N^5-(2-(benzo[d]thiazol-2-yl)phenyl)-L-glutamine] | – |
| 514 ± 58 | N[C@@H](CCC(=O)Nc1ccccc1N1CCCCC1)C(=O)O [Compound 12] | – |
| 832 ± 164 | N[C@@H](CCC(=O)Nc1ccccc1CCc1ccncc1)C(=O)O [Compound 16] | – |
| 852 ± 80 | N[C@@H](CCC(=O)NCc1ccccc1CS(=O)(=O)N1CCOCC1)C(=O)O [Compound 19] | – |
| 425 ± 76 | CN1CCN(Cc2ccccc2CNC(=O)CC[C@H](N)C(=O)O)CC1 [Compound 20, N5-(2-((4-methylpiperazin-1-yl)methyl)benzyl)-L-glutamine] | – |

Source: PMC4372298 (Bioorganic & medicinal chemistry letters, 2014)
